By IC50 is commonly meant the concentration needed to halve the response being measured. One may read the inhibition as the share of the control response that was lost under treatment. In general, solubility refers to how much of the substance goes into solution per volume. Low readings indicate a poorly soluble substance, high ones a readily soluble substance. One may read the logD as the decadic logarithm of the distribution of all forms, ionised or not, between an organic phase and buffer at a given pH. Low values mean lower lipophilicity, high ones higher lipophilicity. A word on the pKa: it is the pH at which an ionisable group is half protonated.

Converted amounts (≈) assume the structure as drawn. The source made the active and inactive calls. The rule behind the calls is not given here. Bounds are passed on as bounds.

Experimental findings from ChEMBL document CHEMBL5120830, “New aldo-keto reductase 1C3 (AKR1C3) inhibitors based on the hydroxytriazole scaffold” (Eur J Med Chem, 2022) are described below.

Series [1] concerns the target T1, Aldo-keto reductase family 1 member C3 (Homo sapiens, UniProt P42330).
T1 sequence (P42330 whole entry): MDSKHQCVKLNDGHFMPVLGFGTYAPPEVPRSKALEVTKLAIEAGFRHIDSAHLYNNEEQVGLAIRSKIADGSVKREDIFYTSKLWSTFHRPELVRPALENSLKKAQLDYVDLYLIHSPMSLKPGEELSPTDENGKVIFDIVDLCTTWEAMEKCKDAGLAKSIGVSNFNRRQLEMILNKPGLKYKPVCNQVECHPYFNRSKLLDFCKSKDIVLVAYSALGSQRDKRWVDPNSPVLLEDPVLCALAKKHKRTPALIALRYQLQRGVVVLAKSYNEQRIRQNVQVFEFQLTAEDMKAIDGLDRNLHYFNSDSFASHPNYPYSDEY
The series is described as follows: Inhibition of recombinant human AKR1C3 transfected in Escherichia coli BL21 (DE) assessed as reduction in NADPH production using S-tetralol as substrate by fluorescence based analysis. The method, boiled down:
(§1)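 GST-tagged human AKR1C2 or AKR1C3 made in bacteria (IPTG 0.5 mM, 2 h), purified on glutathione sepharose and thrombin-cleaved. Assay in 100 mM phosphate pH 7 with 200 μM NADP+ and 10% EtOH at 37 °C. S-tetralol was 15 μM for AKR1C2 and 160 μM for AKR1C3. NADPH fluorescence read at 340/460 nm. Inhibition from initial velocities versus solvent controls; ≥3 experiments in triplicate.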

The target in series [2] is T2, Aldo-keto reductase family 1 member C2 (Homo sapiens) (UniProt P52895).
T2 sequence (whole entry): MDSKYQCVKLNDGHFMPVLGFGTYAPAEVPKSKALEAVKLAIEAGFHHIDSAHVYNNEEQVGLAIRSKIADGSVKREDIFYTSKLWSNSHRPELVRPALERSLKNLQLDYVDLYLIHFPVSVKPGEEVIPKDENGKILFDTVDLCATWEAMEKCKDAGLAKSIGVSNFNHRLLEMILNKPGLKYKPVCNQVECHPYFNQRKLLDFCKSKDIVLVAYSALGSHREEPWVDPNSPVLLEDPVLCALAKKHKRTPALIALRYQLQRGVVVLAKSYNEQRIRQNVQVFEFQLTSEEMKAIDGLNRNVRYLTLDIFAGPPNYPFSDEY
The series is described as follows: Inhibition of recombinant human AKR1C2 transfected in Escherichia coli BL21 (DE) assessed as reduction in NADPH production at 100 uM using S-tetralol as substrate by fluorescence based analysis relative to control. In a few lines: as §1

Series [3] in a line: Solubility of the compound in PBS at pH 7.4 incubated for 24 hrs by UHPLC analysis. It is filed as physicochemical. The method, boiled down: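 About 1 mg of solid was shaken in 1 mL of 50 mM PBS pH 7.4 at 25 °C for 24 h, then filtered (0.45 μm). The filtrate was run on C18 UHPLC with a water/methanol gradient in 0.1% TFA, read at 254 and 230 nm. Concentration came from external calibration over 1-200 μM; detection limit 1 μM.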

Series [4] concerns CWR22R. The series is described as follows: Antiproliferative activity against human 22Rv1 cells expressing AKR1C3 assessed as inhibition of cell growth incubated for 72 hrs by SRB assay. In kind it is functional, cell-based. The settings on record: 22Rv1, 72 h. In a few lines: (§2)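 22RV1 cells in RPMI with 10% FCS, 37 °C, 5% CO2. Seeded at 10,000/well in medium with 10% charcoal-stripped serum and left 24 h. Inhibitor dilutions in DMSO added in triplicate for 72 h; DMSO controls at most 1% v/v. Growth read by sulforhodamine B colorimetric assay. IC50 from the mean of three separate experiments.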
In general terms: Sulforhodamine B stains cellular protein and so reports cell mass.

In series [5] the test system is CWR22R. The series is described as follows: Inhibition of prostate specific antigen expression in human 22Rv1 cells expressing AKR1C3 at 5 to 50 uM incubated for 72 hrs by Western blot analysis. In kind it is functional, cell-based. As to conditions: dose 5-50 µM. In a few lines:
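22RV1 cells seeded at 300,000/well in charcoal-stripped serum medium for 24 h, then treated 72 h at 5 or 50 μM in DMSO (≤0.5% v/v). RIPA lysates of 30 μg protein blotted with anti-PSA (1:500, overnight 4 °C) and HRP secondary. β-actin was the loading control. Densitometric PSA/β-actin as fold change; duplicate.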
Background: A western blot detects proteins with antibodies after separation by electrophoresis.

For series [6], the system named is CWR22R. The series is described as follows: Antiproliferative activity against human 22Rv1 cells expressing AKR1C3 assessed as reduction in cell viability at 40 to 60 uM incubated for 72 hrs in presence of abiraterone by SRB assay relative to either drug alone. It is filed as functional. The settings on record: dose 40-60 µM. In a few lines:
(§3)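 Co-treatment in 22RV1 cells seeded in charcoal-stripped serum medium. Test compound at 40 or 60 μM was given for 72 h with 10 μM abiraterone or 30 μM enzalutamide, or with no drug. Growth was read by SRB assay and expressed as % T/C (mean OD treated / mean OD control × 100).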

Series [7] has as its system CWR22R. The series is described as follows: Antiproliferative activity against human 22Rv1 cells expressing AKR1C3 assessed as reduction in cell viability at 40 to 60 uM incubated for 72 hrs in presence of , enzalutamide by SRB assay relative to either drug alone. In kind it is functional. The settings on record: dose 40-60 µM. The method, boiled down: as §3
Series [8] in a line: Lipophilicity, logD of the compound in n-octanol and phosphate buffer at pH 7.4 incubated for 4 hrs by UV-Vis spectrophotometer based shake flask method. In kind it is physicochemical. The method, boiled down: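 Shake-flask logD between n-octanol and 50 mM PBS pH 7.4 (ionic strength 0.15 M, KCl). The phases were pre-saturated for 4 h, then shaken ~20 min with compound and centrifuged. Aqueous concentration was read by UV at λmax against calibration curves. Each value averages at least six measurements.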

Series [9] can be described thus: Ionization constant, pKa of the compound by potentiometric titration method. It is filed as physicochemical. The method, boiled down:
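pKa was measured by potentiometric titration on a Sirius T3 in MDM cosolvent (20% acetonitrile, 20% dioxane, 20% methanol), with added percentages varied.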

Series [10] can be described thus: Inhibition of androstenedione induced testosterone production in human 22Rv1 cells expressing AKR1C3 assessed as reduction in testosterone level to 0.5 uM pretreated for 1 hr followed by androstenedione addition and measured after 24 hrs by ELISA relative to control. In kind it is functional, CWR22R. As to conditions: time 25 hrs. The method, boiled down: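 22RV1 cells seeded at 30,000/well in medium with 10% charcoal-stripped serum and left 24 h. Inhibitor added 1 h before 30 nM androstenedione, then 24 h more. Supernatant (1:2) assayed for testosterone by ELISA read at 405 nm against a standard curve. Mean of three experiments, each in triplicate.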
(In general: In an ELISA, binding on a coated surface is turned into a signal by an enzyme label.)

The target in series [11] is T2, Aldo-keto reductase family 1 member C2 (Homo sapiens). The series is described as follows: Inhibition of recombinant human AKR1C2 transfected in Escherichia coli BL21 (DE) assessed as reduction in NADPH production at 50 uM using S-tetralol as substrate by fluorescence based analysis relative to control. The method, boiled down: as §1
Series [12] has as its system CWR22R. The series is described as follows: Antiproliferative activity against human 22Rv1 cells expressing AKR1C3 assessed as reduction in cell viability at 100 uM incubated for 72 hrs by SRB assay relative to control. In kind it is functional. The method, boiled down: as §2
The target of series [13] is T2, Aldo-keto reductase family 1 member C2 (Homo sapiens). The series is described as follows: Inhibition of recombinant human AKR1C2 transfected in Escherichia coli BL21 (DE) assessed as reduction in NADPH production at 20 uM using S-tetralol as substrate by fluorescence based analysis relative to control. In a few lines: as §1
Series [14] has as its target T3, Aldo-keto reductase family 1 member C2 (Homo sapiens, UniProt P52895).
T3 sequence (P52895 whole entry): T2 sequence (whole entry)
The series is described as follows: Inhibition of recombinant human AKR1C2 transfected in Escherichia coli BL21 assessed as reduction in NADP+-dependent S-tetralol oxidation incubated for 20 mins by absorbance based analysis.

As for `COc1ccc(Cn2nnc(O)c2C(=O)Nc2cccc(Oc3ccccc3)c2)cc1`, the IC50 in series [1] was found to be 110 nM; in [4] it was 65 µM. In series [2], the inhibition was found to be 72.8%. This compound also had a solubility at 24 h in [3] of less than 1 µM. Also, the inhibition entry in series [5] is “Active”. Moreover, the results for the Activity in series [6] and in series [7] were more than 20% and 50%, respectively.

For `COc1ccc(Cn2nnc(O)c2C(=O)Nc2cccc(-c3ccc(O)cc3)c2)cc1`, the IC50 was 310 nM in series [1] and 67.5 µM in [4]. For the same compound, in series [2], the inhibition worked out at 37.9%. The solubility at 24 h in series [3] is 2.05 µM (≈ 0.854 µg/mL). The logD at 4 h in series [8] is 2.19.

Regarding `COc1ccc(Cn2nnc(O)c2C(=O)Nc2cccc(-c3cccc(O)c3)c2)cc1`, the IC50 in [1] stood at 210 nM; in [4], 75.7 µM. In addition, the inhibition in [2] came to 38.5%. In addition, the solubility at 24 h in series [3] came to 40.3 µM (≈ 16.8 µg/mL). Besides, the logD at 4 h in [8] worked out at 2.25. For the same compound, the pKa in [9] came out at 4.9.

Regarding `COc1ccc(Cn2nnc(O)c2C(=O)Nc2cccc(-c3ccccc3)c2)cc1`, the results for the IC50 in series [1] and in series [4] were 69 nM and 52.1 µM, respectively. Further, the inhibition in series [2] stood at 30.5%. Moreover, in [3], the solubility at 24 h was less than 1 µM. In [8], the logD at 4 h was determined as 2.3. Moreover, the inhibition entry in series [5] is “Active”. Moreover, the Activity in series [6] is given as more than 20%; in series [7], 30%. Also, in series [10], the inhibition at 0.5 µM came out at 20%.

Turning to `COc1ccc(Cn2nnc(O)c2C(=O)Nc2cccc(-c3ccc(OC)cc3)c2)cc1`, the concentration for half-maximal inhibition (IC50) in series [1] is 220 nM; in [4] it was 50.1 µM. In series [11], the inhibition stood at 31.6%. In [3], this compound gave a solubility at 24 h of less than 1 µM. In [8], the logD at 4 h was found to be 2.59.

Turning to `COc1ccc(Cn2nnc(O)c2C(=O)Nc2ccc3c(c2)ncn3-c2ccccc2)cc1`, the concentration for half-maximal inhibition (IC50) in series [1] was 1630 nM; in series [4], more than 100 µM. The compound also came in with a solubility at 24 h in series [3] of 1.25 µM (≈ 0.551 µg/mL). Besides, the Activity in series [12] is 36.88%. The compound further registered a logD at 4 h in [8] of 2.19.

Take `COc1ccc(Cn2nnc(O)c2C(=O)Nc2cc(C(F)(F)F)cc(C(F)(F)F)c2)cc1`: the IC50 in [1] is 400 nM; in series [4], 33.8 µM. In addition, in series [2], the inhibition was 33.6%. The concentration in solution in [3] (solubility at 24 h) was 6.91 µM (≈ 3.18 µg/mL). In [8], this compound gave a logD at 4 h of 2.47.

Regarding `COc1ccc(Cc2onc(O)c2C(=O)Nc2cccc(-c3ccccc3)c2)cc1`, the IC50 is 190 nM in series [1] and 54.8 µM in series [4]. Moreover, the inhibition in [2] was determined as 7.32%. Besides, the solubility at 24 h in [3] came out at 10.8 µM (≈ 4.3 µg/mL). In [8], this compound had a logD at 4 h of 2.16. The pKa in series [9] was 4.5.

Consider `COc1ccc(Cn2nnc(O)c2C(=O)Nc2ccc(-c3ccccc3)cc2)cc1`, for which the IC50 was 470 nM in series [1] and 57.9 µM in [4]. The inhibition in series [13] came to 30%. For the same compound, the solubility at 24 h in series [3] is less than 1 µM. This compound came in with a logD at 4 h in series [8] of 2.19.

For `COc1ccc2[nH]c(C(=O)N3CCC(CC(C)(C)O)CC3)cc2c1` [ASP-9521], the IC50 in series [14] is more than 20 µM.

`COc1ccc(Cn2nnc(O)c2C(=O)Nc2cccc(C(F)(F)F)c2)cc1`: the inhibition in series [2] was 59.9%. In [3], this compound came in with a solubility at 24 h of 21.2 µM (≈ 8.32 µg/mL). In series [8], the logD at 4 h was found to be 1.1.

Regarding `COc1ccc(Cn2nnc(O)c2C(=O)Nc2cccc(-c3cccc(OC)c3)c2)cc1`, the figures for the IC50 in series [1] and in [4] were 260 nM and 59 µM, respectively. Also, the inhibition in series [2] was determined as 45.3%. In series [3], this compound showed a solubility at 24 h of less than 1 µM. In addition, in series [8], the logD at 4 h came to 2.5.

As for `COc1ccc(Cn2nnc(O)c2C(=O)Nc2ccc(Oc3ccccc3)cc2)cc1`, the IC50 is 270 nM in series [1] and 58.2 µM in [4]. The inhibition in series [2] was determined as 57.8%. The solubility at 24 h in [3] was less than 1 µM.
